Data set [1] concerns Pancreatic islet. The data set can be described thus: Induction of insulin release in human pancreatic islets. Format: functional.
The nature of data set [2]: Clearance in mouse at 1 mg/kg, iv. The data set is classed as ADME, organism-based. The note with it: in vivo. The method in brief:
(§1)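 Oral doses given as a suspension in aqueous 1% Tween 80 in 1% methylcellulose; IV doses formulated in 10% N,N-dimethylacetamide, 10% ethanol, 30% propylene glycol, 50% sterile water. Animals per species: mouse n = 2 (plasma from two mice at each time point), rat n = 2, dog n = 3, cynomolgus monkey n = 3.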

The next data set deals with MDR1. The data set can be described thus: Permeability across apical to basolateral side in MDCK cells expressing MDR1. Format: ADME, cell-based, Canis lupus familiaris. To be noted: dog, read-out: permeability.
Data set [3] deals with Pancreatic islet. The data set is described as follows: Induction of glucose-stimulated insulin release in human GPR40 knock-in mouse pancreatic islets by insulin ELISA in presence of 0.1% human serum albumin and glucose. The data set is classed as functional. Put shortly: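 Islets were isolated from knock-in mice in which the mouse GPR40 gene is replaced by human GPR40. Glucose-stimulated insulin secretion was measured in buffer containing 16.7 mM glucose and 0.1% human serum albumin.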
(ELISA stands for enzyme-linked immunosorbent assay.)

The target of data set [4] is T1, Peroxisome proliferator-activated receptor alpha (Homo sapiens) (UniProt Q07869).
T1 sequence (whole entry): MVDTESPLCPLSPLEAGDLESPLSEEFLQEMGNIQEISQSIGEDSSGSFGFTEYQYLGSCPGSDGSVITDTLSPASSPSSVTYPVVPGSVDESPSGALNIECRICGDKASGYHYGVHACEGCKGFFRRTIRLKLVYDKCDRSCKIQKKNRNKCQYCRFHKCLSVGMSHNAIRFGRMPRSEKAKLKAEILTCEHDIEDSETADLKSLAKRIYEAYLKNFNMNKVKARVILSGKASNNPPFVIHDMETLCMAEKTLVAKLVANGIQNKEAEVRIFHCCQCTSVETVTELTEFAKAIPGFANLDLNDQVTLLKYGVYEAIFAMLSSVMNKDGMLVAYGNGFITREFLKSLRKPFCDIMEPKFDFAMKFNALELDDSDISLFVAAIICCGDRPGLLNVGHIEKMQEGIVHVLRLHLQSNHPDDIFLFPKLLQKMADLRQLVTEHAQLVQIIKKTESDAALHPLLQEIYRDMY
The data set is described as follows: Activity at PPARalpha (unknown origin) by cell based assay.

Data set [5] in a line: Volume of distribution at steady state in cynomolgus monkey at 0.5 mg/kg, iv. Format: ADME, organism-based, Macaca fascicularis. The note with it: in vivo, read-out: Vdss. The method in brief:
as §1

The nature of data set [6]: Oral bioavailability in mouse at 5 mg/kg. The data set is classed as ADME, organism-based. To be noted: in vivo. The method in brief:
as §1

The nature of data set [7]: Clearance in cynomolgus monkey at 0.5 mg/kg, iv. The data set is classed as ADME, organism-based, Macaca fascicularis. The note with it: in vivo. The method in brief: as §1
Data set [8] deals with Free fatty acid receptor 1 (Rattus norvegicus, UniProt Q8K3T4). The data set is described as follows: Agonist activity at rat GPR40 in presence of 0.01% human serum albumin.
Free fatty acid receptor 1, sequence (Q8K3T4 whole entry): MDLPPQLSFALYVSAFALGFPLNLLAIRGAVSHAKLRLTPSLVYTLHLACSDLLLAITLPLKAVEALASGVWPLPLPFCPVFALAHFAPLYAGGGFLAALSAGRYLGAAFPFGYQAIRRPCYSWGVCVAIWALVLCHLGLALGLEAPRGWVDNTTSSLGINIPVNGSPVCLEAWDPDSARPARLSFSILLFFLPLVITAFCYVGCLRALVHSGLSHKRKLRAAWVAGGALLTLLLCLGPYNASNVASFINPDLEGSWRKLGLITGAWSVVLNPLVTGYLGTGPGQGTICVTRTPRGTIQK
The species named for another data set is Canis lupus familiaris. The data set can be described thus: Agonist activity at dog GPR40 in presence of 0.01% human serum albumin relative to AMG 837.
The nature of data set [9]: Cmax in mouse at 5 mg/kg, po. The data set is classed as ADME, organism-based. Set-up: dose 5 mg/kg, route oral. The note with it: in vivo. Put shortly: as §1
A short description of data set [10]: Oral bioavailability in rat at 2 mg/kg. The data set is classed as ADME, organism-based. The note with it: in vivo. The method in brief: as §1
A short description of data set [11]: Oral bioavailability in cynomolgus monkey at 5 mg/kg. Format: ADME, organism-based, Macaca fascicularis. The note with it: in vivo. The method in brief: as §1
Data set [12] is described as follows: Clearance in dog at 0.5 mg/kg, iv. Format: ADME, organism-based, Canis lupus familiaris. To be noted: in vivo. The method in brief: as §1

Calls of active or inactive are those of the source. No cut-off for these calls is given here.

The clearance is the volume of plasma or blood freed of the substance per unit of time. What is called bioavailability is dose-corrected exposure relative to a reference, in per cent. A word on the EC50: it is the midpoint of the concentration-response curve. The term Emax denotes the greatest response seen or fitted, relative to the assay's reference. For orientation: Cmax means the peak of the concentration-time curve.

With `Cc1cc(Cl)ccc1-c1cccc(COc2ccc([C@H](CC(=O)O)c3nccn3C)cc2)c1`, the result in the data set on Pancreatic islet [1] and in the data set on Pancreatic islet [3] was Active. Besides, the clearance in data set [2] was 2.83 mL/min/kg; in data set [7], 4.5 mL/min/kg; in data set [12] it was 2.5 mL/min/kg. Further, the Papp A→B with MDR1 was 1.4 ×10⁻⁶ cm/s. The outcome in data set [4] was inactive. Moreover, the Vd in [5] is 1.6 L/kg. Besides, the bioavailability in data set [6] amounted to 100%; in data set [10], 43%; in data set [11], 34%. The EC50 in data set [8] was determined as 640 nM. In addition, the Emax in the data set listed under Canis lupus familiaris was 37%. In data set [9], this molecule registered a Cmax of 4.89 µM.

The record behind these values is ChEMBL document CHEMBL3751835, “Discovery of the imidazole-derived GPR40 agonist AM-3189” (Bioorg Med Chem Lett, 2016).
